Results on 37 sequences are retold here after the EternaBench riboswitch data.

The series has as its system MS2 coat protein. Briefly: apparent Kd, MS2 coat protein; higher = weaker binding; RNA-MaP array; FMN 200 µM where present. In short, it runs like this:
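On Illumina sequencing-chip clusters, designs were transcribed by stalled E. coli RNA polymerase and titrated with SNAP-549-labelled MS2 coat protein (0.7 or 1.5 nM, doubling to 3 µM), without and then with constant ligand, in 100 mM Tris-HCl pH 7.5, 80 mM KCl, 4 mM MgCl2, BSA, DTT, yeast tRNA and Tween-20. Apparent Kd is the median of filtered per-cluster curve fits to green signal normalised to red-channel RNA signal and control-cluster median Fmax.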

[1] abbreviates: designed as: OFF switch for flavin mononucleotide, no ligand.
Setting [2] is: ligand present: flavin mononucleotide, designed as: OFF switch for flavin mononucleotide.
Where [3] appears, read: designed as: ON switch for flavin mononucleotide, no ligand.
The mark [4] stands for this setting: ligand present: flavin mononucleotide, designed as: ON switch for flavin mononucleotide.

As for “CGUCCACAUGAGGAUCACCCAUGUGAGGAUAUCGAUGUCCCAGGGCGGGUGCGGGACUCGAGAAGGCACUAGGU”, the “apparent Kd” value under setting [1] was determined as 32.7 nM and the “apparent Kd” value under setting [2] came to 93.6 nM.
On to “AAAGCCAACGAAGGAUAUACAAACAUGAGGAUCACCCAUGUGUCUUUCGUGUAACUGGAAUUCGGGUAGAAGGUCGUUGACAUA”, for which the “apparent Kd” value under setting [1] came out at 14.9 nM and the “apparent Kd” value under setting [2] was 21.7 nM.
In the same order, the values of “CGUCGGAGCAGAGGAUAUUACAUGAGGAUCACCCAUGUAUGAACCAAUAGCUGGAAACAGCAAUGUAAGAAGGCUGCUCCGACA” are 12.8 nM and 198 nM.
The corresponding values for “ACUUCACAUGAGGAUCACCCAUGUGAGGAUAUCGUCGAGGAUGUAAUGCCAUCCGUGGCGAGAAGGCGCAUGGU” are 29.9 nM and 77.7 nM.
Turning to “GUAGAACAUGAGGAUCACCCAUGUGAUUACGAUGUAGGAUAUGGGCAUGAGAAGUCAUUUCUAGAAGGGCAGAUAA”, the “apparent Kd” value is, setting by setting: under setting [3], 141 nM; under setting [4], 154 nM.
“CUCAUGUGAGGAUAUCAGUAGUAAAAAAAUAAAAUUACUACUGAGAAGGCACAUGAGGAUCACCCAUGUGUCUU”: the “apparent Kd” value amounted to 16.3 nM under setting [1] and 31.7 nM under setting [2].
With “AAGACAUGAGGAUCACCCAUGUAAAGACCGGUCGAUCAAUGUGAGGAUAUACGAUAAUUGAUAGGGUAGAAGGCACUGGGUUGA”, the “apparent Kd” value is 264 nM under setting [3] and 151 nM under setting [4].
The corresponding values for “GACAUACAUGAGGAUCACCCAUGUUCAGGCGGACAAGGAUAUGUGUGGAAACCAUACUAUACAGAAGGUGUCUGUC” are 24.8 nM and 17.3 nM.
In the case of “GAUUUGUGAGGAUAUACAUGAGGAUCACCCAUGUGUGUCCAUACGCGUGAGUCUUCAUGUAGAAGGCGCGGGUC”, the “apparent Kd” value stood at 17.1 nM under setting [1] and 15.6 nM under setting [2].
For the sequence “GGAUCGUAUGUCAGGAUAUACCACUGGAUACAGUGGUAGAAGGGACAUGAGGAUCACCCAUGUGUUAUCGAUCC”, the “apparent Kd” value was determined as 58.9 nM under setting [1] and 124 nM under setting [2].
Take “AAAAUCGAAGGAUAUACAUAUCCUUUAGCGGCAAUGCCGCGACAUGAGGAUCACCCAUGUAGAAGGUCGUAAAA”: the “apparent Kd” value is, setting by setting: under setting [1], 27.6 nM; under setting [2], 31.5 nM.
Regarding “CUGAUGUUAGGAUAUCAGGUUGCGCGCGAAGGCGCGCGGCAUGAGAAGGAACAUGAGGAUCACCCAUGUGACGA”, the “apparent Kd” value is, setting by setting: under setting [1], 39.7 nM; under setting [2], 148 nM.
With “ACAUUUUAUGCAGGAUAUUGACUUUGGAUUAAACAAGAAGGGCAUUACAUGAGGAUCACCCAUGUUUUAUUGGUAUAUAAGUUC”, the “apparent Kd” value is, setting by setting: under setting [1], 13.9 nM; under setting [2], 17.1 nM.
With “UUCUCGAUGUAGAAGGCCGCGUCCGGCUCACGCGGAGGAUAUACAUGAGGAUCACCCAUGUGUCUGUGGCUUAUAAGGUACGGA”, the “apparent Kd” value came to 98.8 nM under setting [1] and 67.7 nM under setting [2].
“UACAUGUAAGGAUAUGUAAAAUCAAAACAAGAACGAUAAAGACAGAAGGUACAUGAGGAUCACCCAUGUGUCCC”: the “apparent Kd” value by setting is: under setting [1], 20.5 nM; under setting [2], 21.4 nM.
For “GUCUUUAAGGUAGGAUAUAGUAUGAUGGUUUAAUUAGAAGGAUCUCACAUGAGGAUCACCCAUGUAAUAGGAUUACCCAUGUAU”, the “apparent Kd” value under setting [1] was found to be 60.9 nM and the “apparent Kd” value under setting [2] is 43.4 nM.
Regarding “ACAUGCGGAUGAGGAUAUUCAUUUAUGAGGAUAGAAGAAGGCAUACAUGAGGAUCACCCAUGUAUACGCAUGAGGAUCCCUUAU”, the “apparent Kd” value is 41.1 nM under setting [1] and 40 nM under setting [2].
As to “UUUUUGUCAGGAUAUGAUUAGAUCUACUUUUGUAGAUCUAAUCAGAAGGGACAUGAGGAUCACCCAUGUAGUUU”, the “apparent Kd” value came out at 37.2 nM under setting [1] and 152 nM under setting [2].
Take “GCACUUACGUUAGGAUAUGGAUCGGAAAACGAUCCAGAAGGAAUAUGGGAACAUGAGGAUCACCCAUGUUCCUCAGACAAGUGC”: the “apparent Kd” value came out at 67.7 nM under setting [3] and 35.1 nM under setting [4].
Consider “UGCAUGCUAGGAUAUACGGGACAUUAGGGUUCGUCGUAUGGACAUGAGGAUCACCCAUGUAGAAGGAGCGUGCU”, for which the “apparent Kd” value came out at 18.6 nM under setting [1] and 44.5 nM under setting [2].
In the same order, the values of “UUCAGCUCGACAGGAUAUACAUCACUGCUUCGGCAGUGUAUCUUAAUAACAUGAGGAUCACCCAUGUAGAAGGGUCGAGCUGAA” are 17.9 nM and 31.4 nM.
As for “CGGGAGUCAGGAUAUACGAACAUGUCGCCAGAUGUCAUGGUACAUGAGGAUCACCCAUGUAGAAGGGAGGAGAU”, the “apparent Kd” value stood at 139 nM under setting [1] and 103 nM under setting [2].
Turning to “CUCAGCAAGGAAGGAUAUGGGUUUUCGCACAUGAGGAUCACCCAUGUCGCAGUCCCUACGGGAUCCCAGAAGGUCUAUGCGUGG”, the “apparent Kd” value reads like this: under setting [3], 260 nM; under setting [4], 16.3 nM.
For “AGAGUGUCAGGAUAUCCUGCUGUGCGGAAUCUGUAUUCACGGGAGAAGGGACAUGAGGAUCACCCAUGUUUGAG”, the “apparent Kd” value runs as follows: under setting [1], 18.9 nM; under setting [2], 28.1 nM.
For “AGUGCGUAUGUGAGGAUAUGCUGGUCCUUGGAUCGGCAGAAGGCACAUGAGGAUCACCCAUGUGGUGUCGUACU”, the “apparent Kd” value under setting [1] worked out at 381 nM and the “apparent Kd” value under setting [2] is 20 nM.
For “AUCAAUCACAUAGGAUAUAGAAUAUUAUAUUUUUACAUGAGGAUCACCCAUGUUUUAUUGGGAUUCUAGAAGGAUGAGUUAUUA”, the “apparent Kd” value runs as follows: under setting [3], 130 nM; under setting [4], 118 nM.
Take “GCGUUCUUGUAGAAGGUACAUACAAUAUCUUUUUAACACAUGACACAUGAGGAUCACCCAUGUUGUAAGGAUAUACAUGAACGC”: the “apparent Kd” value reads like this: under setting [3], 6.8 nM; under setting [4], 6.91 nM.
With “AGUACCAUGUAGAAGGCAUAUCUCAAAGAGAUAUGAGGAUAUACAUGAGGAUCACCCAUGUAAAUGUACUCCAGGAAACUGGAA”, the “apparent Kd” value under setting [1] worked out at 28.3 nM and the “apparent Kd” value under setting [2] was found to be 136 nM.
With “UUAUUUAGGUAGGAUAUCGAUACUAAUUAUUAUCGAGAAGGGUCUACAUGAGGAUCACCCAUGUUAGCAUGUUU”, the “apparent Kd” value by setting is: under setting [1], 28 nM; under setting [2], 27.7 nM.
Regarding “UUGAGGUGCAAGAAGGAUCACAUGAGGAUCACCCAUGUAAUAUAAAGUCUCGAGAUUUUAUAUUGAUAGGAUAUUGCACCGAAC”, the “apparent Kd” value under setting [3] is 42.2 nM and the “apparent Kd” value under setting [4] stood at 6.26 nM.
The corresponding values for “CCACGUCACAUUAACAUGAGGAUCACCCAUGUCUCUAGACAUGAGGAUAUGGAUCCUAAUUGGAUCCAGAAGGCAUGGACGUGG” are 1420 nM and 138 nM.
Regarding “GGCGGACAUGAGGAUCACCCAUGUAAGGAUAUUAGGCGAUCGUCGAAAGACGAUAGCCUGAGAAGGUACGCGCC”, the “apparent Kd” value reads like this: under setting [1], 14.7 nM; under setting [2], 17.2 nM.
Turning to “CAGUCUACAGGAUAUACAUGAGGAUCACCCAUGUGUUUUCACUUUCAGUAGUCUAUAUGUAGAAGGGUAGACUG”, the “apparent Kd” value reads like this: under setting [1], 24.8 nM; under setting [2], 90.1 nM.
“CGGGCGCGAGGAUAUACAUGAGGAUCACCCAUGUAACGGGUUUGAAUCGGGCUUGCGUGUAGAAGGUGUGUUUG”: the “apparent Kd” value was found to be 86 nM under setting [1] and 73.8 nM under setting [2].
For “CACCGUUAGCGAGGAUAUCGUACAUGAGGAUCACCCAUGUAAUAAAUGAGAAUUUCGGAUGUAUGCGAGAAGGCGCAAAUCGGC”, the “apparent Kd” value is 59 nM under setting [1] and 43.4 nM under setting [2].
For the sequence “UUUCGGUGGCUGGAGGAUAUCCUGGUUGUUACAUGAGGAUCACCCAUGUGCCGCGCGGUGCGCUGGGAGAAGGCCGGCGGCCCUU”, the “apparent Kd” value by setting is: under setting [3], 37.7 nM; under setting [4], 16.1 nM.
“GCGUUGUACGAGAAGGCCAAUACAUGAGGAUCACCCAUGUUAAGUUGUUUUGGAGGAUAUCGAUCACAUUCAAUAAUGCAACGC”: the “apparent Kd” value is, setting by setting: under setting [1], 6.71 nM; under setting [2], 5.77 nM.
